According to publication PMC3800034 (Journal of medicinal chemistry, 2013):
Entries after “also recorded” stand apart in the source; their conditions may differ. One block for each compound: values may come before it.

Tests used:
OXE receptor [1] = conditions: cited from earlier work
neutrophil migration = conditions: cited from earlier work
OXE receptor [2] = target: OXE receptor (Homo sapiens, UniProt Q8TDS5); type: cell-based
[3] = test system: response of neutrophils to LTB4; experiment: LTB4-induced calcium mobilization in human neutrophils; type: cell-based; conditions: compound 10 µM, LTB4 10 nM
Outline: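 Neutrophils from whole blood of healthy human donors, suspended in phosphate-buffered saline, loaded with indo-1, and moved to a cuvette with CaCl₂ (1.8 mM) and MgCl₂ (1 mM) 5 min before the run. Fluorescence was read at 37 °C in a spectrofluorimeter. After a stable baseline, vehicle or test compound was added, then LTB4 (10 nM) 2 min later. Digitonin followed to give maximal response.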

OXE receptor (Homo sapiens, UniProt Q8TDS5), sequence (Q8TDS5 whole entry): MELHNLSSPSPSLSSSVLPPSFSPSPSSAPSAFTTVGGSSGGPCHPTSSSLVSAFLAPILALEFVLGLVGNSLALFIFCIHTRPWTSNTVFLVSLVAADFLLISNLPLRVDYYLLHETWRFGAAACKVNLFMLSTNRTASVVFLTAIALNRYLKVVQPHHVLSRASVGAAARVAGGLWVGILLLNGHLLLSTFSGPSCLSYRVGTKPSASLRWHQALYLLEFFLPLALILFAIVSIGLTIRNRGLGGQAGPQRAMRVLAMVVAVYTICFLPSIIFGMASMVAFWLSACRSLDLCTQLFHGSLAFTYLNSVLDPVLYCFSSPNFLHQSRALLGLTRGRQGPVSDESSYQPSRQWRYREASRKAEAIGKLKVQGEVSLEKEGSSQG

SMILES: CCCCC/C=C\C[C@H](O)/C=C/C=C\C=C\C(=O)CCCC(=O)O [5-oxo-12S-HETE 6, 5-oxo-12S-HETE]
- effect on intracellular Ca++ levels in neutrophils (OXE receptor [1]; compound alone): virtually no effect
- block of 5-oxo-ETE-induced Ca++ mobilization (OXE receptor [1]; neutrophils): low µmolar range
- effect on 5-oxo-ETE-induced neutrophil migration (neutrophil migration): inhibited

- mobilization of intracellular calcium by the compound alone (agonist activity) (OXE receptor [2]; compound 30 µM added to neutrophils): neither mobilized intracellular calcium
SMILES: O=C(O)CCCC(=O)n1ccc2ccccc21 [Compound 10, 5-(1H-indol-1-yl)-5-oxopentanoic acid]
- effect on the response to 5-oxo-ETE (antagonist activity) (OXE receptor [2]; compound 30 µM, 5-oxo-ETE 10 nM added 2 min later): nor altered the response to 5-oxo-ETE; also recorded: does not affect calcium mobilization

- IC50 (OXE receptor [2]): 400 ± 30 nM
- increase in potency compared with non-chlorinated compound 26 (OXE receptor [2]; 5-oxo-ETE-induced calcium mobilization, IC50 ratio): about 4 fold
SMILES: CCCCCCc1cc2ccc(Cl)cc2n1C(=O)CCCC(=O)O [Compound 39, 5-(6-Chloro-2-hexyl-1H-indol-1-yl)-5-oxo-valeric acid]

- inhibition of the effect of 5-oxo-ETE (OXE receptor [2]; compound 1 µM, 5-oxo-ETE 10 nM): substantially inhibited
- inhibition of the response to 5-oxo-ETE (OXE receptor [2]; compound 10 µM, 5-oxo-ETE 10 nM): completely inhibiting
SMILES: CCCCCCc1cc2ccccc2n1C(=O)CCCC(=O)O [Compound 26, 5-(2-Hexyl-1H-indol-1-yl)-5-oxo-valeric acid]
- effect on the response of neutrophils to LTB4 [3]: virtually no effect
